Assay results published in PubChem BioAssay.
Activity calls are given as the source filed them. Unless noted, no stated cut-off is given here; in the data, active means inhibition above about 30%; inactive means the rest.

Assays:
[1] = Her2 expression decrease, cell viability multiplex – SKBR3 breast tumor cells, AlphaScreen, ATP viability, primary screen (AID 461;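 active means Her2 level under about 52% in both replicate screens, with viability over 70% of control, limit read from the data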;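 on Her2 level: lower value means less Her2 protein in the cells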;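 on viability: percent of carrier control wells set as 100% viability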); settings: SKBR3 Her2 protein level, 18-24 h, measured here: SKBR3 viability, ATP luminescence, at 10 µM
[2] = molecular target: Receptor tyrosine-protein kinase erbB-2 (Homo sapiens) (UniProt P04626); test: as above; settings: 18-24 h, at 10 µM, stronger effect = lower value
Sequence of Receptor tyrosine-protein kinase erbB-2 (Homo sapiens) (P04626 whole entry, looked up): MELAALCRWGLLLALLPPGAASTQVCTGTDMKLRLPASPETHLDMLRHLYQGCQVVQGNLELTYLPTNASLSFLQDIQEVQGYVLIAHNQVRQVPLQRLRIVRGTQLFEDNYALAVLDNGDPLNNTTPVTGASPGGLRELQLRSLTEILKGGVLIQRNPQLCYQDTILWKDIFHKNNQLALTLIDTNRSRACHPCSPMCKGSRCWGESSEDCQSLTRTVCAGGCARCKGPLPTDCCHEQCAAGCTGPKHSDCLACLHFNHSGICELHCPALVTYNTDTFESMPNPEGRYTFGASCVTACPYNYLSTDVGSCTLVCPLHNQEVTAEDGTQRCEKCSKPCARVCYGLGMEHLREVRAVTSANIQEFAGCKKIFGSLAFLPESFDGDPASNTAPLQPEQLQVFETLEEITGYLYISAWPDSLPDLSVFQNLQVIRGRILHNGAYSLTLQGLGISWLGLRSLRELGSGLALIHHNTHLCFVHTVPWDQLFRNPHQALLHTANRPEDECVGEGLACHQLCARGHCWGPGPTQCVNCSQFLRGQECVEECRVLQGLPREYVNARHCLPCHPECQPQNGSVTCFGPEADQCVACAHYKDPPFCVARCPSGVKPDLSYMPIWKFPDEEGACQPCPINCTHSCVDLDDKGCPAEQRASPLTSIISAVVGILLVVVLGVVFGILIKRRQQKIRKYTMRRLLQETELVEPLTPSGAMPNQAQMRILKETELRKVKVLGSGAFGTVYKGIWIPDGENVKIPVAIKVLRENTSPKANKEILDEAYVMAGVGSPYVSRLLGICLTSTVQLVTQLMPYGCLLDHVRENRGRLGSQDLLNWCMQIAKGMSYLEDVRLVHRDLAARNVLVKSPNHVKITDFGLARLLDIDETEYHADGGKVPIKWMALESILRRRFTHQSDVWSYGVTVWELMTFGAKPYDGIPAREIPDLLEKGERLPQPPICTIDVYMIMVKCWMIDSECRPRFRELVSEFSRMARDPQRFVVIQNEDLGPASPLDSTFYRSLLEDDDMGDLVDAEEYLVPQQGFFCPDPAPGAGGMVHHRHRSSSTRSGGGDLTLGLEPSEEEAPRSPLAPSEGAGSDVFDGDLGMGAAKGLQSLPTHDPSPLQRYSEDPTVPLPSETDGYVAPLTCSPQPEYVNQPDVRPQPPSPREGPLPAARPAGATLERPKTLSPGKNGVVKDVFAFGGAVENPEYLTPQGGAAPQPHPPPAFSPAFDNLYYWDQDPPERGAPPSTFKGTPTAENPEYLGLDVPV

[3] = reduced viability of SK-BR-3 breast cancer cells – cell-based, 24 h, human, pilot screen (AID 572;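 active means viability at or below 10% of carrier control in both of two separate runs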;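 further: compound exposure lasted between 18 and 24 h rather than exactly 24 h; 100% = carrier-treated control wells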); settings: SK-BR-3 viability, CellTiter-Glo luminescence, at 10 µM, stronger effect = lower value
[4] = HUVEC growth inhibition – cell-based, human, primary screen (AID 575;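 active means viability at or below 30% in both replicate assays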;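 further: 100% = median of untreated cell wells with 0.1% DMSO on each plate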); settings: HUVEC proliferation, CellTiter-Glo luminescence, 72 h; at 10 µM; stronger effect = lower value
Summary of the method: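 Test system: primary human umbilical vein endothelial cells. Quantity: 1250 cells/well. Compound: single 10 µM dose, 0.1% DMSO, from 5x medium stock. Timing: 72 h treatment at 37 °C. Detection: ATP-based CellTiter-Glo luminescent read. Benchmarks: vehicle and MePR control wells. Format: 384-well plates coated with collagen.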

[5] = H69AR cell proliferation blockers – human, duplicate replicates, primary screen (AID 580;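 active means viability at or under a set limit in both replicates, limit being median viability minus 3 SD, cut at about 48% in these data, passing the limit was not always enough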;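 further: 100% = mean luminescence of untreated wells and 0% = no signal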); settings: H69AR lung tumor cells viability, ATP luminescence, 72 h; at 10 µM; stronger effect = lower value
[6] = MRP1 drug-resistance reversers in H69AR cells – cell-based, doxorubicin co-treatment, pilot screen (AID 601;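 active means viability loss from added drug above about 55%, and viability with drug at most 40%, in both replicates, limit read from the data, passing the limit was not always enough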); settings: CellTiter-Glo, 72 h, at 10 µM; for differential viability (reversal): stronger effect = higher value
[7] = yeast transport mutant growth inhibition pilot in 384-well plates, post-Golgi transport modulator project (AID 636; in the data active means inhibition above about 31%); settings: absorbance 615 nm, about 18 h, stronger effect = higher value
[8] = growth suppression of yeast trafficking mutant, preliminary HTS, modulators of trafficking downstream of Golgi apparatus project, 1536-format plate, OD 615 nm (AID 637); settings: yeast transport mutant growth, absorbance 615 nm, 18 h; stronger effect = higher value
[9] = H69AR cells + 2 uM doxorubicin, measured here: viability with 2 uM doxorubicin, stronger effect = lower value
[10] = H69AR cells, compound alone cytotoxicity

SMILES | viability [1] | Her2 level [2] | viability [3] | viability [4] | viability [5] | differential viability (reversal) ([6]; H69AR cells + 2 uM doxorubicin) | viability [6, 9] | viability [6, 10] | inhibition [7] | inhibition [8]
O=C(CN(C(=O)CCNC(=O)c1ccco1)c1ccccc1)NC1CCCC1 | 93% | 112% (inactive) | 93% (inactive) | 103% (inactive) | 93.5% (inactive) | -5.44% (inactive) | 98.9% | 93.5% | 2.53% (inactive) | 33.5% (active)
O=C(NCCN1CCOCC1)c1csc2c1CCCC2 | 97.5% | 83% (inactive) | 97.5% (inactive) | 95% (inactive) | 102% (inactive) | 16.4% (inactive) | 86% | 102% | -7.3% (inactive) | -1.83% (inactive)
CCOC(=O)C1=C(C)OC(N)=C(C#N)C1c1ccoc1 (stereo not given) | 111% | 107% (inactive) | 111% (inactive) | 88.1% (inactive) | 95.3% (inactive) | 11.2% (inactive) | 84% | 95.3% | 1.04% (inactive) | -4.17% (inactive)
COc1cccc(NC(=O)NC2(C(F)(F)F)Oc3ccccc3O2)c1 | 91.5% | 98% (inactive) | 91.5% (inactive) | 69.1% (inactive) | 30.7% (active) | -17.4% (inactive) | 48.1% | 30.7% | -5.07% (inactive) | -0.16% (inactive)
O=C(Nc1ccc2c(c1)OCO2)C1CCCN1C(=O)Nc1ccccc1F (stereo not given) | 110% | 90% (inactive) | 110% (inactive) | 104% (inactive) | 96.2% (inactive) | 8.28% (inactive) | 87.9% | 96.2% | -2.89% (inactive) | -3.97% (inactive)
Cc1cc(NC(=O)Cn2cnc3c2c(=O)n(C)c(=O)n3C)n(-c2ccccc2)n1 | 116% | 93% (inactive) | 116% (inactive) | 117% (inactive) | 108% (inactive) | 8.22% (inactive) | 99.3% | 108% | -7.97% (inactive) | 0.83% (inactive)
O=S(=O)(NCc1ccccc1)c1ccc2c(c1)OCCO2 | 124% | 110% (inactive) | 124% (inactive) | 97.1% (inactive) | 76.8% (inactive) | -7.4% (inactive) | 84.2% | 76.8% | -3.9% (inactive) | -2.7% (inactive)
O=C(NCc1cccs1)c1cc2c(s1)CCCC2 | 92.5% | 102% (inactive) | 92.5% (inactive) | 85.8% (inactive) | 97.6% (inactive) | 5.47% (inactive) | 92.2% | 97.6% | 0.65% (inactive) | 2.13% (inactive)
O=C1N(c2ccccc2)C2CS(=O)(=O)CC2N1c1ccc(Br)cc1 (stereo not given) | 102% | 88.5% (inactive) | 102% (inactive) | 97.7% (inactive) | 101% (inactive) | 17.5% (inactive) | 83.2% | 101% | -6.4% (inactive) | -0.95% (inactive)
Cc1ccc(-c2nnc3ccc(SCC(=O)NCc4ccco4)nn23)cc1 | 100% | 87.5% (inactive) | 100% (inactive) | 89% (inactive) | 93.2% (inactive) | 9.33% (inactive) | 83.9% | 93.2% | -5.41% (inactive) | -8.33% (inactive)
COc1ccc(OC)c(NC(=O)CS(=O)(=O)Cc2nc(-c3ccccc3C)oc2C)c1 | 97.5% | 97.5% (inactive) | 97.5% (inactive) | 66.1% (inactive) | 94.4% (inactive) | -2.23% (inactive) | 96.6% | 94.4% | -2.8% (inactive) | 6.83% (inactive)
CCC(=O)Nc1cc2nn(-c3ccccc3)nc2cc1Cl | 91% | 90.5% (inactive) | 91% (inactive) | 55% (inactive) | 68.2% (inactive) | -2.75% (inactive) | 70.9% | 68.2% | -7.57% (inactive) | 5.9% (inactive)
FC(F)Oc1ccc(-c2csc(Cc3nnc4n3CCCCC4)n2)cc1 | 78% | 102% (inactive) | 78% (inactive) | 110% (inactive) | 97.2% (inactive) | 5.74% (inactive) | 91.5% | 97.2% | -7.26% (inactive) | -9.05% (inactive)
CCOC(=O)c1ccc2nc(NC(NC(C)=O)(C(=O)OC)C(F)(F)F)sc2c1 (stereo not given) | 98.5% | 88.5% (inactive) | 98.5% (inactive) | 82.8% (inactive) | 98.6% (inactive) | 15% (inactive) | 83.6% | 98.6% | -3.03% (inactive) | -1.82% (inactive)
O=C(C1CCCCC1)N1CCC(c2nc3c(nnn3Cc3c(F)cccc3Cl)c(=O)[nH]2)CC1 | 87.5% | 96.5% (inactive) | 87.5% (inactive) | 85.2% (inactive) | 71.3% (inactive) | 48.4% (inactive) | 22.9% | 71.3% | -3.77% (inactive) | -6.39% (inactive)
COc1cc(Br)cc(/C=N/c2ncn[nH]2)c1O | 134% | 89% (inactive) | 134% (inactive) | 35.2% (inactive) | 86.6% (inactive) | -17.5% (inactive) | 104% | 86.6% | -4.81% (inactive) | -3.44% (inactive)
Cc1ccccc1NC(=O)CSc1nc(N)c(C#N)c(-c2cccs2)c1C#N | 115% | 77% (inactive) | 115% (inactive) | 72.3% (inactive) | 30.2% (active) | 3.09% (inactive) | 27.1% | 30.2% | -9.32% (inactive) | 6.83% (inactive)
COc1ccc2c(c1OC)C(=O)OC2Nn1cncn1 (stereo not given) | 95.5% | 96.5% (inactive) | 95.5% (inactive) | 109% (inactive) | 103% (inactive) | 3.5% (inactive) | 99.3% | 103% | -4.08% (inactive) | 0.33% (inactive)
CCn1c(=O)c(C(=O)Nc2cccnc2)c(O)c2ccccc21 | 103% | 84.5% (inactive) | 103% (inactive) | 113% (inactive) | 67.7% (inactive) | -24.2% (inactive) | 91.9% | 67.7% | -0.93% (inactive) | 100% (active)
CC1Cc2cc(/C(O)=C3/C(=O)C(=O)N(CCN4CCOCC4)C3c3cccc(O)c3)ccc2O1 (stereo not given) | 98.5% | 120% (inactive) | 98.5% (inactive) | 98.9% (inactive) | 106% (inactive) | 2.56% (inactive) | 104% | 106% | 3.2% (inactive) | -5.32% (inactive)
O=C(Nc1cccnc1)c1cccc(NC(=O)c2ccco2)c1 | 97.5% | 85% (inactive) | 97.5% (inactive) | 94.4% (inactive) | 89.9% (inactive) | 0.575% (inactive) | 89.3% | 89.9% | -1.56% (inactive) | 4.1% (inactive)
CC(C)Cc1nc(S(=O)(=O)c2ccc(Cl)cc2)c(N2CCOCC2)o1 | 128% | 94.5% (inactive) | 128% (inactive) | 87.8% (inactive) | 90.7% (inactive) | 0.63% (inactive) | 90.1% | 90.7% | -5.06% (inactive) | 1.75% (inactive)
COC(=O)c1cccc(NC(=O)Cc2coc3cc(OC)ccc23)c1 | 102% | 96.5% (inactive) | 102% (inactive) | 87.1% (inactive) | 94.2% (inactive) | 15.6% (inactive) | 78.6% | 94.2% | 3.51% (inactive) | -6.19% (inactive)
COC(=O)c1[nH]c2ccc(F)cc2c1NS(=O)(=O)c1ccc(OC)cc1OC | 79% | 75% (inactive) | 79% (inactive) | 88.5% (inactive) | 84.4% (inactive) | -15.5% (inactive) | 99.9% | 84.4% | -6.76% (inactive) | 4.92% (inactive)
Cc1ccc(S(=O)(=O)N2CCOCC2)cc1C(=O)OCC(=O)N1CCc2ccccc2C1 | 82.5% | 87.5% (inactive) | 82.5% (inactive) | 99.9% (inactive) | 87.9% (inactive) | -7.28% (inactive) | 95.2% | 87.9% | -4% (inactive) | 2.95% (inactive)
Cc1cc(NC(=O)CN2CCC(O)(c3cccc(F)c3)CC2)no1 | 97% | 107% (inactive) | 97% (inactive) | 110% (inactive) | 109% (inactive) | 22.5% (inactive) | 86.6% | 109% | -0.27% (inactive) | -6.83% (inactive)
COC(=O)CC1SC(=O)NC1=O (stereo not given) | 110% | 120% (inactive) | 110% (inactive) | 102% (inactive) | 105% (inactive) | 10.4% (inactive) | 94.6% | 105% | 1.05% (inactive) | -7.21% (inactive)
O=C(O)C1CC=CCC1C(=O)Nc1cc(Cl)ccc1Cl (stereo not given) | 86% | 100% (inactive) | 86% (inactive) | 81.2% (inactive) | 93.5% (inactive) | 8.81% (inactive) | 84.7% | 93.5% | 0% (inactive) | -0.82% (inactive)
